The values that follow come from ChEMBL document CHEMBL3994631, “Design, synthesis, structure-activity relationship and mechanism of action studies of a series of 4-chloro-1-phthalazinyl hydrazones as a potent agent against Leishmania braziliensis” (Eur J Med Chem, 2017).

The test system of data set [1] is Leishmania braziliensis. In words: Antileishmanial activity against Leishmania braziliensis MHOM/CO/87/UA301 promastigote forms isolated from infected Balb/c mouse assessed as parasite growth inhibition at 20 uM after 96 hrs by MTT assay relative to control. In kind it is functional. To be noted: MHOM/CO/87/UA301, 96 h, read-out: GI. The essentials:
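Promastigotes in LIT + 10% FBS at 2x10^6/mL exposed to a single 20 μM concentration for 96 h at 29 °C. MTT (1 mg/mL) added for 4 h in darkness, cells lysed with acidic isopropanol, read at 570 nm. Inhibition relative to untreated parasites; means of three independent experiments.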

In data set [2] the test system is Leishmania braziliensis. In words: Antileishmanial activity against Leishmania braziliensis MHOM/CO/87/UA301 promastigote forms isolated from infected Balb/c mouse by neubauer chamber method. The data set is classed as functional. The essentials:
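Promastigotes seeded at 1x10^6/mL in LIT medium at 29 °C with 0.1–10 μM compound. Growth followed daily by Neubauer chamber counting; three independent experiments per concentration. EC50 obtained by nonlinear regression of concentration–response data.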

The test system of data set [3] is Leishmania braziliensis. Kind of data set: Inhibition of DHFR in Leishmania braziliensis MHOM/CO/87/UA301 promastigote forms assessed as growth inhibition at 2 uM after 72 hrs in presence of folinic acid by neubauer chamber method.
The nature of data set [4]: Cytotoxicity against mouse BMDM assessed as reduction in cell viability after 48 hrs by MTT assay. Conditions: bone marrow-derived macrophages (BMDM), read-out: LC50. In kind it is cell-based. The essentials:
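Mouse bone-marrow macrophages (BMDM) were differentiated in L-929 conditioned medium and kept at 37 °C, 5% CO2, 90% humidity. Cells at 5×10^4 cells/mL were exposed to compounds at 10 to 100 µM for 48 h. Read-out was MTT reduction as a percentage of control cells. LC50 is the mean of three independent experiments.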
A general note: Tetrazolium dyes change colour on reduction, which living cells bring about.

Data set [5] has as its system Leishmania braziliensis. Kind of data set: Potency index, ratio of miltefosine EC50 to compound EC50 for Leishmania braziliensis MHOM/CO/87/UA301 promastigote forms isolated from infected Balb/c mouse. In kind it is functional.
Data set [6] deals with Leishmania braziliensis. In words: Antileishmanial activity against Leishmania braziliensis MHOM/CO/87/UA301 promastigote forms isolated from infected Balb/c mouse assessed as induction of oxidative stress by measuring reduction in mitochondrial dehydrogenase activity at 20 uM after 30 to 180 mins by MTT assay. In kind it is functional. Summed up: (§1)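 10^6 promastigotes in 500 μL per well treated with 20 μM compound at 28 °C, with untreated wells for each time point; sampled between 30 and 180 min. Cells counted, then MTT added (50 μL of 5 mg/mL in PBS) for 4 h. Stopped with acidic isopropanol, read at 570 nm. Pmdh (%) taken relative to untreated parasites as 100%; triplicate.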

Data set [7] relates to Leishmania braziliensis. In words: Inhibition of DHFR in Leishmania braziliensis MHOM/CO/87/UA301 promastigote forms assessed as growth inhibition at 10 uM after 72 hrs in presence of folinic acid by neubauer chamber method.
For data set [8], the system named is Leishmania braziliensis. Kind of data set: Antileishmanial activity against Leishmania braziliensis MHOM/CO/87/UA301 amastigote forms infected in mouse BMDM after 96 hrs by Giemsa staining based assay. The data set is classed as functional. To be noted: MHOM/CO/87/UA301, BMDM. The essentials: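 BMDM mixed 1:10 with L. braziliensis promastigotes in DMEM + 10% FBS on glass coverslips, 18 h at 37 °C, 5% CO2. Medium then replaced with medium containing compound and incubated 96 h under the same conditions. Giemsa-stained macrophages counted for % total and % infected macrophages and amastigotes per macrophage; triplicate.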

Data set [9] can be described thus: Selectivity index, ratio of LC50 for mouse BMDM to EC50 for Leishmania braziliensis MHOM/CO/87/UA301 amastigote forms infected in mouse BMDM.
In data set [10] the test system is Leishmania braziliensis. Kind of data set: Ratio of EC50 for Leishmania braziliensis MHOM/CO/87/UA301 amastigote forms infected in mouse BMDM to EC50 for Leishmania braziliensis MHOM/CO/87/UA301 promastigote forms. In kind it is functional.
In data set [11] the test system is Leishmania braziliensis. Kind of data set: Antileishmanial activity against Leishmania braziliensis MHOM/CO/87/UA301 amastigote forms infected in mouse BMDM assessed as induction of nitrite production after 48 hrs by Griess assay. In kind it is functional. The essentials:
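Macrophages infected with L. braziliensis were incubated 48 h with compound at 0.08, 0.80 and 8.0 μM. Controls: untreated infected and uninfected macrophages, three wells each. Nitrite in supernatants measured by Griess reaction against a sodium nitrite standard (detection limit 1.56 μM). Triplicate; expressed as % of untreated infected macrophages.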
A general note: Griess reagent forms a coloured azo dye with nitrite.

Data set [12] concerns Leishmania braziliensis. Kind of data set: Antileishmanial activity against Leishmania braziliensis MHOM/CO/87/UA301 promastigote forms isolated from infected Balb/c mouse assessed as induction of oxidative stress by measuring reduction in mitochondrial dehydrogenase activity at 20 uM by MTT assay. The data set is classed as functional. To be noted: TDE = time-dependent effect. Summed up:
as §1

Data set [13] concerns Leishmania braziliensis. In words: Cytotoxicity against Leishmania braziliensis MHOM/CO/87/UA301 promastigote forms assessed as cell death at 20 uM after 30 mins by MTT assay. Conditions: 0.5 h. Summed up: as §1
The test system of data set [14] is Leishmania braziliensis. Kind of data set: Inhibition of CuZn-SOD in Leishmania braziliensis MHOM/CO/87/UA301 promastigote forms assessed as reduction in superoxide level at 0.012 to 1.2 uM after 30 mins by spectrophotometric based xanthine oxidase coupled enzyme assay. The essentials: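 Promastigotes (4 million in 500 μL) treated at 0.012, 0.12 and 1.2 μM, then pelleted. Sonicated in STE buffer pH 7.8 and centrifuged; protein measured by Bradford. SOD activity read as NBT reduction by superoxide from xanthine/xanthine oxidase (8.4 U) with EDTA, Na2CO3 and albumin. 30 min at 27 °C, CuCl2 added, A595 measured; controls without xanthine oxidase; triplicate.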

The test system of data set [15] is Leishmania braziliensis. In words: Inhibition of DHFR in Leishmania braziliensis MHOM/CO/87/UA301 promastigote forms assessed as growth inhibition at 0.5 uM after 72 hrs in presence of folinic acid by neubauer chamber method.

Active and inactive are the calls of the source. The calls are words filed in the database; no cut-off is given here. Bounds are passed on as bounds.

As for `Clc1nnc(N/N=C/c2cccc(Br)c2)c2ccccc12`, in the data set on Leishmania braziliensis [1], the inhibition of growth at 20 µM worked out at 5.89%. For the same compound, in the data set on Leishmania braziliensis [2], the EC50 is more than 20 µM.
For `C/C(=N\Nc1nnc(Cl)c2ccccc12)c1ccc(Br)cc1` the same measures were 10.6% and more than 20 µM.
For `Clc1cccc(/C=N/Nc2nnc(Cl)c3ccccc23)c1`, the inhibition of growth at 20 µM in the data set with Leishmania braziliensis [1] was found to be 7.03%. The compound further had an EC50 in the data set on Leishmania braziliensis [2] of more than 20 µM.
`C/C(=N\Nc1nnc(Cl)c2ccccc12)c1ccc(Cl)cc1Cl`: the inhibition of growth at 20 µM in the data set on Leishmania braziliensis [1] came to 37.5%. In addition, the EC50 in the data set on Leishmania braziliensis [2] was more than 20 µM.
For `Fc1ccc(/C=N/Nc2nnc(Cl)c3ccccc23)cc1` the same measures were 17.8% and more than 20 µM.
For `CN(Cc1cnc2nc(N)nc(N)c2n1)c1ccc(C(=O)N[C@@H](CCC(=O)O)C(=O)O)cc1`, the inhibition result in the data set with Leishmania braziliensis [3] is “Active”.
As to `O=[N+]([O-])c1cccc(/C=N/Nc2nnc(Cl)c3ccccc23)c1`, the inhibition of growth at 20 µM in the data set on Leishmania braziliensis [1] came to 10.6%. Besides, in the data set on Leishmania braziliensis [2], the EC50 is more than 20 µM.
Regarding `C/C(=N\Nc1nnc(Cl)c2ccccc12)c1ccc(O)cc1`, the inhibition of growth at 20 µM with Leishmania braziliensis [1] amounted to 22.9%. In the data set on Leishmania braziliensis [2], the EC50 was more than 20 µM.
For `COc1cc([N+](=O)[O-])ccc1/C=N/Nc1nnc(Cl)c2ccccc12` the same measures were 11.9% and more than 20 µM.
In the same order, the values of `Clc1nnc(NN=Cc2ccc(Br)cc2)c2ccccc12` are 17.2% and more than 20 µM.
In the same order, the values of `Clc1nnc(N/N=C/c2ccccc2)c2ccccc12` are 8.46% and more than 20 µM.
Regarding `O=[N+]([O-])c1ccc(C=NNc2nnc(Cl)c3ccccc23)cc1`, the inhibition of growth at 20 µM in the data set on Leishmania braziliensis [1] lay within 41.9 to 58.1%. The compound further displayed an EC50 in the data set on Leishmania braziliensis [2] of less than 20 µM.
For `Clc1ccc(C=NNc2nnc(Cl)c3ccccc23)cc1` the same measures were 16.8% and more than 20 µM.
With `C/C(=N\Nc1nnc(Cl)c2ccccc12)c1cccc([N+](=O)[O-])c1`, the inhibition of growth at 20 µM in the data set on Leishmania braziliensis [1] stood at 9.46%. The concentration for a half-maximal effect (EC50) in the data set with Leishmania braziliensis [2] was more than 20 µM.
Turning to `Clc1nnc(N/N=C/c2ccco2)c2ccccc12`, the inhibition of growth at 20 µM with Leishmania braziliensis [1] was 40.9 to 59.1%. In addition, the EC50 with Leishmania braziliensis [2] is not below 20 µM.
Consider `C/C(=N\Nc1nnc(Cl)c2ccccc12)c1ccccc1`, for which, in the data set with Leishmania braziliensis [1], the inhibition of growth at 20 µM came out at 37%. In the data set on Leishmania braziliensis [2], the concentration giving a half-maximal response (EC50) was more than 20 µM.
For `C/C(=N\Nc1nnc(Cl)c2ccccc12)c1ccc([N+](=O)[O-])cc1`, in the data set with Leishmania braziliensis [1], the inhibition of growth at 20 µM was determined as 19.1%. For the same compound, in the data set on Leishmania braziliensis [2], the EC50 was more than 20 µM.
With `O=[N+]([O-])c1ccc(C=NNc2nnc(Cl)c3ccccc23)s1`, the inhibition of growth at 20 µM in the data set with Leishmania braziliensis [1] lay in the range of 11.5 to 88.5%. The compound further had an EC50 with Leishmania braziliensis [2] of 3.2 µM. Also, the CC50 at 48 h in [4] was less than 10 µM. For the same compound, in the data set with Leishmania braziliensis [5], the “Ratio EC50” value is 8.
In the case of `CCCCCCCCCCCCCCCCOP(=O)([O-])OCC[N+](C)(C)C` [MILTEFOSINE], the inhibition of growth at 20 µM in the data set on Leishmania braziliensis [1] turned out to be 67.8%. In addition, the EC50 with Leishmania braziliensis [2] lay in the range of 20 to 25 µM. The CC50 at 48 h in data set [4] is 125 µM. In addition, the result in the data set on Leishmania braziliensis [6] was inactive. The inhibition result with Leishmania braziliensis [7] is “inactive”.
Turning to `O=[N+]([O-])c1ccc(C=NNc2nnc(Cl)c3ccccc23)o1`, the inhibition of growth at 20 µM in the data set on Leishmania braziliensis [1] is 13.5 to 86.5%. Besides, the EC50 in the data set with Leishmania braziliensis [2] worked out at 0.12 µM; with Leishmania braziliensis [8] it was 590 nM. Further, the CC50 at 48 h in [4] was 14 µM. The “Selectivity Index” value in data set [9] came out at 23.7. Moreover, the “Ratio EC50” value came out at 4.9 in the data set with Leishmania braziliensis [10] and 208 in the data set with Leishmania braziliensis [5]. In addition, the Activity result in the data set on Leishmania braziliensis [11] is “Dose-dependent effect”; in the data set on Leishmania braziliensis [12], “Tde”; with Leishmania braziliensis [13], “Non-Toxic”. The inhibition result with Leishmania braziliensis [14] and in the data set with Leishmania braziliensis [15] was “inactive” throughout.
`Oc1ccccc1/C=N\Nc1nnc(Cl)c2ccccc12`: the inhibition of growth at 20 µM in the data set on Leishmania braziliensis [1] is 33.9 to 64.2%. The same compound yielded a concentration giving a half-maximal response (EC50) in the data set with Leishmania braziliensis [2] of more than 20 µM.
For `C/C(=N\Nc1nnc(Cl)c2ccccc12)c1cc(Cl)ccc1Cl` the same measures were 20% and more than 20 µM.

In general, EC50 refers to the concentration at which the effect is half-maximal.
